Assay results: ChEMBL document CHEMBL1141165, “Novel 8-substituted dipyridodiazepinone inhibitors with a broad-spectrum of activity against HIV-1 strains resistant to non-nucleoside reverse transcriptase inhibitors” (J Med Chem, 2005)

Assays:
[1] = target: T1, Human immunodeficiency virus type 1 reverse transcriptase (Human immunodeficiency virus 1, UniProt Q72547); assay: Effective concentration towards HIV-1 wild type reverse transcriptase activity by 50% measured in cellular assay
Method in brief: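 C8166 T-lymphocytes infected at MOI 0.001 with wild-type HIV-1, then cultured 3 days with serial compound dilutions in RPMI 1640 containing 10% FBS, gentamycin and 10 μM β-mercaptoethanol. Supernatants pooled from eight replicate wells. Extracellular p24 measured by antigen immunoassay.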

[2] = target: T2, Human immunodeficiency virus type 1 reverse transcriptase (Human immunodeficiency virus 1, UniProt Q72547, K103N/Y181C); assay: Effective concentration towards HIV-1 K103N/Y181C mutant reverse transcriptase activity by 50% measured in cellular assay
Method in brief: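 C8166 T-lymphocytes infected at MOI 0.001 with HIV-1 carrying wild-type or mutant RT, then grown 3 days with serial compound dilutions in RPMI 1640 + 10% FBS, 10 μg/mL gentamycin, 10 μM β-mercaptoethanol (also the diluent). Supernatant pooled from eight replica wells; extracellular p24 measured by HIV-1 p24 antigen kit.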

[3] = target: T1, Human immunodeficiency virus type 1 reverse transcriptase; assay: Inhibitory activity of compound dissolved in DMSO was determined against HIV-1 wild type reverse transcriptase (1-2 nM) by using [3H]dGTP (71 nM) as substrate, 50 mM Tris/HCl buffer, pH 7.8, incubated for 1 h at 37 degrees C
Method in brief: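 Wild-type RT preincubated 15 min at room temperature with inhibitor. Final reaction: Tris/HCl 50 mM pH 7.8, NaCl 60 mM, MgCl2 2 mM, DTT 6 mM, GSH 2 mM, Chaps 0.02%, DMSO 3%, poly rC 179 nM, biotin-dG15 18 nM, dGTP 288 nM, 3H-dGTP 71 nM, enzyme 1–2 nM, inhibitor 10 μM–0.5 nM. Run 1 h at 37 °C, EDTA-quenched, read with streptavidin SPA beads.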

[4] = target: T2, Human immunodeficiency virus type 1 reverse transcriptase; assay: Inhibitory activity of compound dissolved in DMSO was determined against HIV-1 (K103N/Y181C) mutant reverse transcriptase (1-2 nM) by using [3H]-dGTP (71 nM) as substrate, 50 mM Tris/HCl buffer, pH 7.8, incubated for 1 hr at 37 degrees C
Method in brief: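 RT at ≈3 nM preincubated 15 min at room temperature with inhibitor, then substrate added. Final mix: 50 mM Tris/HCl pH 7.8, 60 mM NaCl, 2 mM MgCl2, 6 mM DTT, 2 mM GSH, 0.02% Chaps, 3% DMSO, 179 nM poly rC, 18 nM biotin-dG15, 288 nM dGTP, 71 nM 3H-dGTP, 1–2 nM enzyme, inhibitor 10 μM–0.5 nM. Reaction 1 h at 37 °C, quenched with EDTA plus streptavidin SPA beads, CsCl added, scintillation counted.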

[5] = in vitro; conditions: male, human, liver microsomes
[6] = tested on: Caco-2; assay: Caco-2 permeability upon incubation at 37 degrees C for 180 minutes; assay type: functional, Homo sapiens
Method in brief: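 Cells grown on 12-well Transwell membranes and exposed to test solution for 180 min at 37 °C. Receiving-side (basolateral, A to B) samples analysed by HPLC. Apparent permeability = (ΔQ/Δt)/(A·C0), where ΔQ/Δt is the transport rate, A the monolayer area and C0 the initial donor concentration.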

Structure (SMILES) | EC50 [1] | EC50 [2] | IC50 [3] | IC50 [4] | half-life at 10 µM [5] | Caco-2 A-B [6]
CCN1c2ncc(CCOc3ccc(C(=O)O)cc3C)cc2C(=O)N(C)c2ccc(OC)nc21 | 0.0019 µM | 0.015 µM | 0.015 µM | 0.3 µM |  | 
CCN1c2ncc(CCOc3ccc4c(C(=O)O)cccc4c3)cc2C(=O)N(C)c2cccnc21 |  |  | 0.063 µM | 4 µM |  | 
CCN1c2ncc(CCOc3ccc(C(=O)O)cc3)cc2C(=O)N(C)c2cccnc21 | 0.0033 µM | 0.162 µM | 0.095 µM | 4.48 µM | 1.27 h | 
CCN1c2ncc(CCOc3ccc(C(=O)O)cc3Br)cc2C(=O)N(C)c2cccnc21 | 0.0032 µM | 0.035 µM | 0.018 µM | 0.3 µM |  | 
CCN1c2ncc(CCOc3ccc(CC(=O)O)cc3C)cc2C(=O)N(C)c2cccnc21 | 0.012 µM | 0.139 µM | 0.023 µM | 0.37 µM | 3.6 h | 1.84e-05 cm/s
CCN1c2ncc(CCOc3ccc(C(=O)O)cc3C)cc2C(=O)N(C)c2ccc(Cl)nc21 | 0.0016 µM | 0.0081 µM | 0.01 µM | 0.064 µM |  | 
CCN1c2ncc(CCOc3ccc(C(=O)O)cc3C)cc2C(=O)N(C)c2ccc(C)nc21 | 0.0013 µM | 0.033 µM | 0.019 µM | 0.28 µM |  | 
